≈ marks a conversion by molar mass, not a printed value. Calls of active or inactive are those of the source. No cut-off for these calls is given here.
What was measured:
Staphylococcus aureus [1] = experiment: Antimicrobial activity against vancomycin-intermediate resistant Staphylococcus aureus Mu50 graR mutant microdilution assay; assay type: functional
Outline: (§1)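 Standardized CLSI broth microdilution was run in CSMHB with 10^5 CFU/ml inoculum and scored at 48 h. Values are medians of at least three independent experiments. Daptomycin MICs for Mu50 strains were read by Etest per the supplied protocol instead of microdilution.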

Staphylococcus aureus [2] = experiment: Antimicrobial activity against vancomycin-intermediate resistant Staphylococcus aureus Mu50 vraG mutant microdilution assay; assay type: functional; outline: as §1
Staphylococcus aureus [3] = experiment: Antimicrobial activity against wild type vancomycin-intermediate resistant Staphylococcus aureus Mu50 by microdilution assay; assay type: functional; outline: as §1
Staphylococcus aureus [4] = experiment: Antimicrobial activity against methicillin-resistant Staphylococcus aureus COL graR mutant assessed as hypersensitivity at 1 ug/ml; assay type: functional, organism-based
Outline: (§2)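 Overnight CSMHB cultures (Mueller-Hinton broth with 25 μg/ml Ca2+ and 12.5 μg/ml Mg2+) were adjusted to A650 1.1 (~10^9 CFU/ml). They were diluted 200 μl per 7 ml CSMHB with or without 1 μg/ml vancomycin, and growth curves were plotted as A650 over time. Plasmid-carrying strains received 10 μg/ml chloramphenicol.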

Staphylococcus aureus [5] = experiment: Antimicrobial activity against wild type methicillin-resistant Staphylococcus aureus COL expressing pEPSA5graRS1 plasmid by microdilution assay
Staphylococcus aureus [6] = experiment: Antimicrobial activity against wild type vancomycin-intermediate resistant Staphylococcus aureus Mu50 expressing pEPSA5graRS1 plasmid by microdilution assay
Staphylococcus aureus [7] = experiment: Antimicrobial activity against methicillin-resistant Staphylococcus aureus sacol2646 mutant assessed as hypersensitivity at 1 ug/ml; assay type: functional, organism-based; outline: as §2
Staphylococcus aureus [8] = experiment: Antimicrobial activity against methicillin-resistant Staphylococcus aureus sacol1355 mutant assessed as hypersensitivity at 1 ug/ml; assay type: functional, organism-based; outline: as §2
Staphylococcus aureus [9] = experiment: Antimicrobial activity against wild type vancomycin-intermediate resistant Staphylococcus aureus Mu50 expressing pEPSA5 plasmid by microdilution assay
Staphylococcus aureus [10] = experiment: Antimicrobial activity against methicillin-resistant Staphylococcus aureus COL assessed as hypersensitivity at 1 ug/ml; assay type: functional, organism-based; outline: as §2
Staphylococcus aureus [11] = experiment: Antimicrobial activity against vancomycin-intermediate resistant Staphylococcus aureus Mu50 vraG mutant expressing pEPSA5graRS1 plasmid by microdilution assay
Staphylococcus aureus [12] = experiment: Antimicrobial activity against wild type vancomycin-intermediate resistant Staphylococcus aureus Mu50 expressing pEPSA5graRS2 plasmid by microdilution assay
Staphylococcus aureus [13] = experiment: Antimicrobial activity against methicillin-resistant Staphylococcus aureus sacol2358 mutant assessed as hypersensitivity at 1 ug/ml; assay type: functional, organism-based; outline: as §2
Staphylococcus aureus [14] = experiment: Antimicrobial activity against wild type vancomycin-intermediate resistant Staphylococcus aureus Mu50 expressing pEPSA5graFG1 plasmid by microdilution assay
Staphylococcus aureus [15] = experiment: Antimicrobial activity against wild type methicillin-resistant Staphylococcus aureus COL expressing pEPSA5graRS2 plasmid by microdilution assay; assay type: functional, organism-based
Outline: (§3)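 CLSI broth microdilution was run in CSMHB with 10^5 CFU/ml for strains carrying pEPSA5-based plasmids. Chloramphenicol 10 μg/ml maintained the plasmid, and growth was scored at 72 h. Media were used with or without 0.5% xylose or glucose. MIC is the median over all conditions from three independent experiments.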

Staphylococcus aureus [16] = experiment: Antimicrobial activity against methicillin-susceptible Staphylococcus aureus RN6390 graR by microdilution assay; assay type: functional, organism-based; outline: as §1
Staphylococcus aureus [17] = experiment: Antimicrobial activity against wild type methicillin-resistant Staphylococcus aureus COL expressing pEPSA5vraFG2 plasmid by microdilution assay; assay type: functional, organism-based; outline: as §3
Staphylococcus aureus [18] = experiment: Antimicrobial activity against methicillin-resistant Staphylococcus aureus COL vraG mutant by microdilution assay; assay type: functional, organism-based; outline: as §1
Staphylococcus aureus [19] = experiment: Antimicrobial activity against wild type methicillin-resistant Staphylococcus aureus COL expressing pEPSA5vraFG1 plasmid by microdilution assay; assay type: functional, organism-based; outline: as §3
Staphylococcus aureus [20] = experiment: Antimicrobial activity against methicillin-resistant Staphylococcus aureus COL graR mutant by microdilution assay; assay type: functional, organism-based; outline: as §1
Staphylococcus aureus [21] = experiment: Antimicrobial activity against wild type methicillin-resistant Staphylococcus aureus COL by microdilution assay; assay type: functional, organism-based; outline: as §1
Staphylococcus aureus [22] = experiment: Antimicrobial activity against methicillin-resistant Staphylococcus aureus COL graS mutant by microdilution assay; assay type: functional, organism-based; outline: as §1
Staphylococcus aureus [23] = experiment: Antimicrobial activity against wild type methicillin-susceptible Staphylococcus aureus RN6390 by microdilution assay; assay type: functional, organism-based; outline: as §1
Staphylococcus aureus [24] = experiment: Antimicrobial activity against wild type methicillin-resistant Staphylococcus aureus COL expressing pEPSA5 plasmid by microdilution assay; assay type: functional, organism-based; outline: as §3
Staphylococcus aureus [25] = experiment: Antimicrobial activity against methicillin-susceptible Staphylococcus aureus RN6390 graS by microdilution assay; assay type: functional, organism-based; outline: as §1
Staphylococcus aureus [26] = details: COL
Staphylococcus aureus [27] = experiment: Antimicrobial activity against methicillin-susceptible Staphylococcus aureus RN6390 vraG by microdilution assay; assay type: functional, organism-based; outline: as §1

Compound | MIC (Staphylococcus aureus [1]) [µg/mL] | MIC (Staphylococcus aureus [2]) [µg/mL] | MIC (Staphylococcus aureus [3]) [µg/mL] | also measured
CN(C)[C@@H]1C(O)=C(C(N)=O)C(=O)[C@@]2(O)C(O)=C3C(=O)c4c(O)cccc4[C@@](C)(O)[C@H]3C[C@@H]12 [TETRACYCLINE] | 128 (≈ 288 µM) | 64 (≈ 144 µM) | 64 (≈ 144 µM) | 
COc1cc(Cc2cnc(N)nc2N)cc(OC)c1OC [TRIMETHOPRIM] | 2 (≈ 6.89 µM) | 4 (≈ 13.8 µM) | 4 (≈ 13.8 µM) | 
CCCCCCCCCC(=O)N[C@@H](Cc1c[nH]c2ccccc12)C(=O)N[C@H](CC(N)=O)C(=O)N[C@@H](CC(=O)O)C(=O)N[C@@H]1C(=O)NCC(=O)N[C@@H](CCCN)C(=O)N[C@@H](CC(=O)O)C(=O)N[C@H](C)C(=O)N[C@@H](CC(=O)O)C(=O)NCC(=O)N[C@H](CO)C(=O)N[C@@H]([C@H](C)CC(=O)O)C(=O)N[C@@H](CC(=O)c2ccccc2N)C(=O)O[C@@H]1C | 1 (≈ 0.617 µM) | 2 (≈ 1.23 µM) | 2 (≈ 1.23 µM) | 
C/C(=C\C(=O)OCCCCCCCCC(=O)O)C[C@@H]1OC[C@H](C[C@@H]2O[C@H]2[C@@H](C)[C@H](C)O)[C@@H](O)[C@H]1O [MUPIROCIN] | 0.25 (≈ 0.499 µM) | 0.25 (≈ 0.499 µM) | 0.25 (≈ 0.499 µM) | 
CC[C@H](C)[C@@H]1NC(=O)[C@H](CO)NC(=O)[C@@H]2CCCN2C(=O)[C@H](C)NC(=O)CNC(=O)[C@H](CC(C)C)NC(=O)[C@H](CCCCN)N[C@H](CCCCN)NC(=O)[C@H](CCSC)NC(=O)[C@H](CCCNC(=N)N)NC(=O)[C@H](Cc2c[nH]c3ccccc23)NC(=O)[C@H](CCC(N)=O)NC(=O)[C@H](Cc2c[nH]c3ccccc23)NC(=O)[C@H](CCCNC(=N)N)NC(=O)[C@H](CCCNC(=N)N)NC(=O)[C@@H](NC(=O)[C@H](CCCCN)NC(=O)[C@@H](N)Cc2ccccc2)CSSC[C@@H](C(=O)N[C@H](C(=O)N[C@@H](CCCNC(=N)N)C(=O)N[C@@H](C)C(=O)N[C@@H](Cc2ccccc2)C(=O)O)C(C)C)NC(=O)[C@H]([C@@H](C)O)NC1=O [LACTOFERRICIN] | ≥ 512 | ≥ 512 | ≥ 512 | 
Cc1onc(-c2ccccc2)c1C(=O)N[C@@H]1C(=O)N2[C@@H]1SC(C)(C)[C@@H]2C(=O)O [OXACILLIN] | 256 (≈ 638 µM) | 1020 (≈ 2550 µM) | 512 (≈ 1280 µM) | 
C[C@@H]1O[C@@H]1P(=O)(O)O [FOSFOMYCIN] | 1020 (≈ 7420 µM) | 1020 (≈ 7420 µM) | 1020 (≈ 7420 µM) | 
N[C@@H]1CONC1=O [CYCLOSERINE] | 64 (≈ 627 µM) | 64 (≈ 627 µM) | 128 (≈ 1250 µM) | 
CO[C@H]1/C=C/O[C@@]2(C)Oc3c(C)c(O)c4c(O)c(c(/C=N/N5CCN(C)CC5)c(O)c4c3C2=O)NC(=O)/C(C)=C\C=C\[C@H](C)[C@H](O)[C@@H](C)[C@@H](O)[C@@H](C)[C@H](OC(C)=O)[C@@H]1C [RIFAMPIN] | 1020 (≈ 1240 µM) | 1020 (≈ 1240 µM) | 1020 (≈ 1240 µM) | 
CN[C@H](CC(C)C)C(=O)N[C@H]1C(=O)N[C@@H](CC(N)=O)C(=O)N[C@H]2C(=O)N[C@H]3C(=O)N[C@H](C(=O)N[C@H](C(=O)O)c4cc(O)cc(O)c4-c4cc3ccc4O)[C@H](O)c3ccc(c(Cl)c3)Oc3cc2cc(c3O[C@@H]2O[C@H](CO)[C@@H](O)[C@H](O)[C@H]2O[C@H]2C[C@](C)(N)[C@H](O)[C@H](C)O2)Oc2ccc(cc2Cl)[C@H]1O [VANCOMYCIN] |  |  | 8 (≈ 5.52 µM) | Activity (Staphylococcus aureus [4]): Active; MIC (Staphylococcus aureus [5]): 8 µg/mL (≈ 5.52 µM); MIC (Staphylococcus aureus [6]): 8 µg/mL (≈ 5.52 µM); Activity (Staphylococcus aureus [7]): inactive; Activity (Staphylococcus aureus [8]): inactive; MIC (Staphylococcus aureus [9]): 8 µg/mL (≈ 5.52 µM); Activity (Staphylococcus aureus [10]): inactive; MIC (Staphylococcus aureus [11]): 8 µg/mL (≈ 5.52 µM); MIC (Staphylococcus aureus [12]): 8 µg/mL (≈ 5.52 µM); Activity (Staphylococcus aureus [13]): inactive; MIC (Staphylococcus aureus [14]): 8 µg/mL (≈ 5.52 µM)
POLYMYXIN B | 16 | 16 | 128 | MIC (Staphylococcus aureus [15]): 64 µg/mL; MIC (Staphylococcus aureus [16]): 4 µg/mL; MIC (Staphylococcus aureus [17]): 64 µg/mL; MIC (Staphylococcus aureus [18]): 8 µg/mL; MIC (Staphylococcus aureus [19]): 64 µg/mL; MIC (Staphylococcus aureus [20]): 8 µg/mL; MIC (Staphylococcus aureus [21]): 64 µg/mL; MIC (Staphylococcus aureus [22]): 8 µg/mL; MIC (Staphylococcus aureus [23]): 32 µg/mL; MIC (Staphylococcus aureus [24]): 64 µg/mL; MIC (Staphylococcus aureus [25]): 4 µg/mL; MIC (Staphylococcus aureus [26]): 128 µg/mL; MIC (Staphylococcus aureus [27]): 4 µg/mL
CC[C@H]1OC(=O)[C@H](C)[C@@H](O[C@H]2C[C@@](C)(OC)[C@@H](O)[C@H](C)O2)[C@H](C)[C@@H](O[C@@H]2O[C@H](C)C[C@H](N(C)C)[C@H]2O)[C@](C)(O)C[C@@H](C)C(=O)[C@H](C)[C@@H](O)[C@]1(C)O [ERYTHROMYCIN] | 1020 (≈ 1400 µM) | ≥ 2050 | ≥ 2050 | 
CO[C@@H]1[C@@H](OC(N)=O)[C@@H](O)[C@H](Oc2ccc3c(O)c(NC(=O)c4ccc(O)c(CC=C(C)C)c4)c(=O)oc3c2C)OC1(C)C [NOVOBIOCIN] | 0.25 (≈ 0.408 µM) | 0.125 (≈ 0.204 µM) | 0.125 (≈ 0.204 µM) | 
NC[C@H]1O[C@H](O[C@H]2[C@H](O)[C@@H](O[C@H]3O[C@H](CO)[C@@H](O)[C@H](N)[C@H]3O)[C@H](N)C[C@@H]2N)[C@H](N)C[C@@H]1O [TOBRAMYCIN] | ≥ 2050 | ≥ 2050 | ≥ 2050 | 
O=C(N[C@H](CO)[C@H](O)c1ccc([N+](=O)[O-])cc1)C(Cl)Cl [CHLORAMPHENICOL] | 8 (≈ 24.8 µM) | 8 (≈ 24.8 µM) | 8 (≈ 24.8 µM) | 
O=C(O)c1cn(C2CC2)c2cc(N3CCNCC3)c(F)cc2c1=O [CIPROFLOXACIN] | 64 (≈ 193 µM) | 64 (≈ 193 µM) | 32 (≈ 96.6 µM) | 
